Source: ChEMBL document CHEMBL5338825, “Structure-Based Discovery of Inhibitors of the SARS-CoV-2 Nsp14 N7-Methyltransferase” (J Med Chem, 2023)
Active and inactive are the calls of the source. The calls are words filed in the database; no cut-off is given here.

What was measured:
[1] = target: Replicase polyprotein 1ab (Severe acute respiratory syndrome coronavirus 2, UniProt P0DTD1); test: (§1) Inhibition of N-terminal 6His/SUMO-tagged SARS-CoV-2 NSP14 expressed in Escherichia coli Rosetta 2 (DE3) PlysS cells using 5'GpppACCCCCCCCC-Biotin 3' and 3H-SAM as substrates incubated for 30 mins by TopCount scintillation proximity assay
[2] = target: Replicase polyprotein 1ab (Severe acute respiratory syndrome coronavirus 2) (UniProt P0DTD1); test: Inhibition of N-terminal 6His/SUMO-tagged SARS-CoV-2 NSP14 expressed in Escherichia coli Rosetta 2 (DE3) PlysS cells using 5'GpppACCCCCCCCC-Biotin 3' and 3H-SAM as substrates at 100 uM incubated for 30 mins by TopCount scintillation proximity assay relative to control
[3] = target: Replicase polyprotein 1ab (Severe acute respiratory syndrome coronavirus 2) (UniProt P0DTD1); test: Inhibition of N-terminal 6His/SUMO-tagged SARS-CoV-2 NSP14 expressed in Escherichia coli Rosetta 2 (DE3) PlysS cells using 5'GpppACCCCCCCCC-Biotin 3' and 3H-SAM as substrates at 300 uM incubated for 30 mins by TopCount scintillation proximity assay relative to control
Bacteria [4] = test: Inhibition of beta-lactamase AmpC (unknown origin) pre-incubated with compound for 5 mins followed by substrate addition and measured after 1.5 mins by absorbance based plate reader analysis; settings: time 6.5 min
How it was run: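 AmpC at 2 nM preincubated 5 min with compound at room temperature in 50 mM KPi, pH 7.0, with 1% v/v DMSO. Started with 50 μM CENTA (read at 405 nm) or 50 μM nitrocefin (read at 490 nm), monitored 1 min 30 s. Initial rate taken as % of DMSO control. Top concentration in triplicate; eight-point half-log curves in triplicate where inhibition exceeded 40%.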

[5] = Aggregation property of the compound in KPi buffer at pH 7.0 assessed as formation of colloid-like particles by dynamic light scattering analysis; format: physicochemical
How it was run: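 Compounds diluted as 8-point half-log series in filtered 50 mM KPi, pH 7.0, with 1% v/v DMSO final. Particles detected by dynamic light scattering, triplicate at each concentration. CAC taken as the intersection of separate nonlinear fits to aggregating (>10^6 scattering intensity) and non-aggregating data.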

Homo sapiens [6] = species on record: Homo sapiens; test: Inhibition of MDH (unknown origin) using oxaloacetic acid as substrate preincubated with compound for 5 mins followed by substrate addition and measured after 1.5 min in the presence of NADH by absorbance based plate reader analysis; settings: time 6.5 min
How it was run: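 MDH assay at room temperature in 50 mM KPi, pH 7.0, with 1% v/v DMSO final. Compound preincubated 5 min with 2 nM enzyme. Reaction started with 200 μM NADH plus 200 μM oxaloacetic acid, and absorbance followed at 340 nm for 1 min 30 s. Initial rate divided by the DMSO control rate. Single top concentration in triplicate; eight-point half-log curves in triplicate where inhibition exceeded 40%.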

[7] = target: Replicase polyprotein 1ab (Severe acute respiratory syndrome coronavirus 2) (UniProt P0DTD1); test: Reversible inhibition of N-terminal 6His/SUMO-tagged SARS-CoV-2 NSP14 expressed in Escherichia coli Rosetta 2 (DE3) PlysS cells using 5'GpppACCCCCCCCC-Biotin 3' and 3H-SAM as substrates at increasing concentration incubated for 30 mins by TopCount scintillation proximity assay
[8] = target: Replicase polyprotein 1ab (Severe acute respiratory syndrome coronavirus 2) (UniProt P0DTD1); test: Competitive inhibition of N-terminal 6His/SUMO-tagged SARS-CoV-2 NSP14 expressed in Escherichia coli Rosetta 2 (DE3) PlysS cells using 5'GpppACCCCCCCCC-Biotin 3' and 3H-SAM as substrates at increasing concentration incubated for 30 mins by TopCount scintillation proximity assay
How it was run: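 Competition pattern read from IC50 shifts. […] Separately, SAM fixed at 1.25 μM (5× Km) with RNA varied up to 0.5 μM (10× Km). A linear rise of IC50 with substrate concentration was taken as competitive inhibition.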

Homo sapiens [9] = species on record: Homo sapiens; test: Inhibition of MDH (unknown origin) using oxaloacetic acid as substrate preincubated with compound for 5 mins followed by substrate addition and measured after 1.5 min in the presence of NADH and 0.01% Triton-X 100 by absorbance based plate reader analysis; settings: time 6.5 min
How it was run: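 Detergent-reversal MDH assay: 50 mM KPi, pH 7.0, with 1% v/v DMSO and 0.01% v/v Triton X-100. Enzyme at 2 nM preincubated 5 min with compound, then started with 200 μM NADH plus 200 μM oxaloacetate. A340 read for 1 min 30 s, rate normalised to DMSO control. Eight-point half-log curves in triplicate.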

[10] = target: Replicase polyprotein 1ab (Severe acute respiratory syndrome coronavirus 2) (UniProt P0DTD1); test: Irreversible covalent inhibition of N-terminal 6His/SUMO-tagged SARS-CoV-2 NSP14 expressed in Escherichia coli Rosetta 2 (DE3) PlysS cells using 5'GpppACCCCCCCCC-Biotin 3' and 3H-SAM as substrates assessed as adduct formation incubated for 2 hrs by mass spectrometric analysis
How it was run: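 Nsp14 incubated with 20-fold molar excess of compound for 2 h at 20 °C, then taken into 0.1% formic acid. Separated by HPLC on a 5–95% acetonitrile/water gradient and analysed by ESI time-of-flight MS for protein mass shift.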

Bacteria [11] = test: Inhibition of beta-lactamase AmpC (unknown origin) pre-incubated with compound for 5 mins followed by substrate addition and measured after 1.5 mins in the presence of 0.01% Triton-X 100 by absorbance based plate reader analysis; settings: time 6.5 min
How it was run: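 AmpC detergent-reversal assay: 50 mM KPi, pH 7.0, with 1% v/v DMSO and 0.01% v/v Triton X-100. Enzyme at 2 nM preincubated 5 min with compound, then 50 μM CENTA (405 nm) or nitrocefin (490 nm) added. Absorbance followed for 1 min 30 s and rate normalised to DMSO. Eight-point half-log curves in triplicate.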

[12] = target: Replicase polyprotein 1ab (Severe acute respiratory syndrome coronavirus 2) (UniProt P0DTD1); test: Non-covalent inhibition of N-terminal 6His/SUMO-tagged SARS-CoV-2 NSP14 expressed in Escherichia coli Rosetta 2 (DE3) PlysS cells using 5'GpppACCCCCCCCC-Biotin 3' and 3H-SAM as substrates incubated for 30 mins by TopCount scintillation proximity assay
How it was run: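 Radiometric N7-MTase assay tracking [3H]-methyl transfer from SAM onto the cap of […] RNA, run with 0.01% v/v Triton X-100. Concentration–response in triplicate to give IC50.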

[13] = target: Replicase polyprotein 1ab (Severe acute respiratory syndrome coronavirus 2) (UniProt P0DTD1); test: Inhibition of N-terminal 6His/SUMO-tagged SARS-CoV-2 NSP14 expressed in Escherichia coli Rosetta 2 (DE3) PlysS cells using 5'GpppACCCCCCCCC-Biotin 3' and 3H-SAM as substrates at 30 to 50 uM incubated for 30 mins by TopCount scintillation proximity assay relative to control; settings: dose 30-50 µM
[14] = target: Replicase polyprotein 1ab (Severe acute respiratory syndrome coronavirus 2) (UniProt P0DTD1); test: as §1

Structure (SMILES)	IC50 [1] [µM]	inhibition [3] [%]	inhibition (Homo sapiens [6])	Activity [5]	other results
Cc1cc(C(=O)Nc2cccc(N3CCNC3=O)c2C)sc1C=O	3.5				inhibition [2]: > 50%
Nc1cn2cc(-c3cscc3Cl)ncc2n1	78	> 50			
Cn1c(=O)[nH]c2ncc(-c3cccc(C(=O)Nc4ccc(Cl)c(CO)c4)c3)cc21	15				
C#Cc1cccc(NC(=O)c2cccc(-c3cnc4[nH]c(=O)n(C)c4c3)c2)c1			inactive		inhibition (Bacteria [4]): inactive; CAC [5]: 10 µM
COc1cc(F)cc(NC(=O)c2cccc(-c3cnc4[nH]c(=O)n(C)c4c3)c2)c1	14				
Oc1ccccc1-c1ncnc2[nH]ccc12	12	> 50	Active		inhibition (Bacteria [4]): Active; inhibition [7]: Active; inhibition [8]: Active; inhibition (Homo sapiens [9]): inactive
O=Cc1nc2ccccn2c1C=C1COC1	11				inhibition [2]: > 50%
O=Cc1cc(F)c(C(=O)Nc2cc(Cl)c3c(c2)OCCO3)cc1F	25				inhibition [2]: > 50%
CC(C)SCn1cnc2cnn(C)c2c1=O	59	> 50	Active	Active	inhibition (Homo sapiens [9]): inactive
C=CC(=O)N(C)c1ccc(C(=O)Nc2ccc(-c3cn4ccsc4n3)cc2)cc1	39				inhibition [10]: inactive; inhibition [2]: > 50%
CCc1c(C(=O)/C=C/c2ccc(O)c([N+](=O)[O-])c2)oc2ccccc12	25				
CN(Cc1ccncc1)c1cc(Br)ncn1	170	> 50		Active	
Cc1c(C(=O)/C=C/c2cc(Br)c(O)cc2F)c(C#N)c2n1CCC2			Active	Active	inhibition (Bacteria [11]): inactive; inhibition (Bacteria [4]): Active; inhibition (Homo sapiens [9]): inactive
Cn1c(C(=O)NCc2ccc(O)c([N+](=O)[O-])c2)c(Br)c2ccccc21	19		Active	Active	inhibition (Bacteria [11]): inactive; inhibition (Bacteria [4]): Active; inhibition (Homo sapiens [9]): inactive
Cn1ncc(N)c1-c1cc2ccccc2[nH]1	341	> 50		Active	
N#Cc1c(C(=O)NCc2ccc(O)c([N+](=O)[O-])c2)[nH]c2ccccc12	27		Active	Active	inhibition (Bacteria [11]): inactive; inhibition (Bacteria [4]): Active; inhibition (Homo sapiens [9]): inactive
C=C(Cl)COC(=O)c1cnc2[nH]ccc2c1	31	> 50	Active		
O=C(NC1CSC1)c1ncnn2cccc12	62	> 50		Active	
Cn1c(=O)[nH]c2ncc(-c3cccc(C(=O)Nc4cccc(C#N)c4)c3)cc21	20		inactive		inhibition (Bacteria [4]): inactive; CAC [5]: 10 µM; inhibition [12]: Active; inhibition [13]: > 50%
CCC(=O)NCCC(=O)N1CCC(C2C(=O)Nc3cc(Cl)ccc32)CC1 (stereo not given)					inhibition [14]: inactive
O=C(OCc1cn2cc(Br)ccc2n1)c1cc(-c2ccco2)[nH]n1	6				
Cc1nc2ncc(-c3c[nH]nn3)cc2[nH]1	127	> 50		Active	
CN(C)c1cncc(NC(=O)c2ccc(C=O)cc2O)c1	12		inactive		inhibition (Bacteria [4]): inactive; inhibition [2]: > 50%
N#Cc1cncc(NCc2cc(Br)c[nH]2)n1	60	> 50			
